# Measurements of several laboratories.
# Protocols differ between the studies behind these lines.
Compound,system,setting,measurement,result
Cc1nc(-c2cnc(NC(C)C)n(C)c2=O)ccc1Oc1ccnc(-c2cnn(C)c2)c1,"female mouse, plasma","oral, 3.75 mg/kg, single dose",Cmax,2780 ng/mL
CC(C)(C)c1ccc(O)c(CN(Cc2cc(C(C)(C)C)ccc2O)C2CCC(NC(N)=O)CC2)c1 (centres unmarked),"male C57BL/6 mouse, brain","intraperitoneal, 10 mg/kg, single dose",Cmax,1070 ng/g
COc1ccc([C@@H]2CN(C(=O)[C@@H](O)CO)C[C@@]2(C)[C@@H](C)O)cc1OC1CN(c2ccc(C)cn2)C1,"human, plasma","oral, 5 mg, single dose, healthy volunteers",Vd/F,46.4 L
COc1cc(C(=O)NC2CCN(C)CC2)c(F)cc1Nc1ncc(C(F)(F)F)c(Oc2cccc3c2C(=O)N(C)C3)n1,"human, plasma","oral, 25 mg, multiple doses, once daily, patients",Vd/F,520 L
CC(C)(Sc1ccncc1-c1ccc(C#N)c2ccccc12)C(=O)O,"male human, plasma","oral, 5 mg, single dose, fed, healthy volunteers",Vd/F,625 L
Cc1cc(Nc2cc(N3CCN(C)CC3)nc(/C=C/c3ccccc3)n2)n[nH]1,"human, plasma","oral, 200 mg/m², multiple doses, patients",Vd/F,907 L
CCNCCCNC/C=C\CNCCCNCC,"human, plasma","intravenous, 200 mg, patients, infusion",Vd,0.56 L/kg
CO[C@H]1CC[C@H](N2C(=O)CNc3ncc(-c4ccc(C(C)(C)O)nc4)nc32)CC1,"human, plasma","oral, 45 mg, patients",Vd/F,186 L
